According to ChEMBL document CHEMBL1156745, “Exploration of O-spiroketal C-arylglucosides as novel and selective renal sodium-dependent glucose co-transporter 2 (SGLT2) inhibitors” (Bioorg Med Chem Lett, 2009):

Columns and labels:
[1] = molecular target: T1, Sodium/glucose cotransporter 2 (Homo sapiens, UniProt P31639); experiment: Inhibition of human SGLT2 transfected in HEK293.ETN cells assessed as AMG uptake after 1.5 hrs by scintillation counting; assay type: cell-based
T1 sequence (P31639 whole entry): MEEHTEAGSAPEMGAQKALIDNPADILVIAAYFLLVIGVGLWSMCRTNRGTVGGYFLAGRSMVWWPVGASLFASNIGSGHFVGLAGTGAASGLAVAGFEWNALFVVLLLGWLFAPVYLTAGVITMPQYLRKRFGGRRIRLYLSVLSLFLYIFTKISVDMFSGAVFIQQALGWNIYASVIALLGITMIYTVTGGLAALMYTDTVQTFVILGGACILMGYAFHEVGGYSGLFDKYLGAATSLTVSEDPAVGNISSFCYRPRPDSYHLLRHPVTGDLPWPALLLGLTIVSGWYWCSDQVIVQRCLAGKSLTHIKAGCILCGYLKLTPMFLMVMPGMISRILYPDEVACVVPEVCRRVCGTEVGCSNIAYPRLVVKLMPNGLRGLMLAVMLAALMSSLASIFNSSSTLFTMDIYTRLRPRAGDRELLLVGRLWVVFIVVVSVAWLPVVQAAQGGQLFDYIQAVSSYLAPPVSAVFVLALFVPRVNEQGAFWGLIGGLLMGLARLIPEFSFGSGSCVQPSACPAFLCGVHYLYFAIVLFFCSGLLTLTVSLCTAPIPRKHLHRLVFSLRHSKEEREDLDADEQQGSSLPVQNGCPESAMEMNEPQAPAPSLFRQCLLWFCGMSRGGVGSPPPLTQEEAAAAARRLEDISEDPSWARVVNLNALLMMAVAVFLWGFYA
Procedure, shortened: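 Full-length human SGLT2 in pEAK15, stably expressed in HEK293.ETN (puromycin-selected clones). Cells plated 1 × 10⁵/well in DMEM/10% FBS, 48 h, 37 °C. Compound plus 40 µCi/mL [¹⁴C]AMG in sodium or sodium-free Tris/Hepes buffer pH 7.2, 1.5 h at 37 °C with shaking. Washed, uptake read by scintillation counting. Eight concentrations in triplicate. Sodium-free value subtracted from sodium value.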

[2] = molecular target: T2, Sodium/glucose cotransporter 1 (Homo sapiens, UniProt P13866); experiment: Inhibition of human SGLT1 transfected in COS-7 cells assessed as AMG uptake after 2 hrs by scintillation counting; assay type: cell-based
T2 sequence (P13866 whole entry): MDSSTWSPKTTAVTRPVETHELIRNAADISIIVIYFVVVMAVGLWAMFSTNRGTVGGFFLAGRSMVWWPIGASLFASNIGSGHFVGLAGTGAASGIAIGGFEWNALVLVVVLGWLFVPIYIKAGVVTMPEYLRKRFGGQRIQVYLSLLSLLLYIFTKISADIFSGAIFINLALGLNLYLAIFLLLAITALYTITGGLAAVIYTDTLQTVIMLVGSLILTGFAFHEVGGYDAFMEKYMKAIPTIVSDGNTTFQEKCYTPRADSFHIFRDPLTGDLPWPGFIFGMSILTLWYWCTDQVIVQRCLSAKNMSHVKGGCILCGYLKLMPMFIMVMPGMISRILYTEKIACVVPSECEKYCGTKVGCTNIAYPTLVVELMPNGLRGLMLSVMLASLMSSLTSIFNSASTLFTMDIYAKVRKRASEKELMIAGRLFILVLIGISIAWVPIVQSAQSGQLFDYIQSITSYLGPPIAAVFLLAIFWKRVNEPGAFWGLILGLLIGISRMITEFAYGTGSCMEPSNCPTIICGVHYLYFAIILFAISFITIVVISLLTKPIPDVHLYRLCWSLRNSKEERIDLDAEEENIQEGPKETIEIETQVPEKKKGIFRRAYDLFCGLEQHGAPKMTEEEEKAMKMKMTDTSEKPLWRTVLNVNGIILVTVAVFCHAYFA
Procedure, shortened: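 Transient transfection of human SGLT1 plasmid into COS-7 cells, which were cryopreserved until use. Seeded at 1 × 10⁵ cells/well in DMEM + 10% FBS, 48 h at 37 °C, 5% CO₂. Exposed to inhibitor with 40 µCi/mL [¹⁴C]AMG in Na⁺ or Na⁺-free Tris/Hepes buffer pH 7.2 for 2 h at 37 °C, shaking. Eight concentrations, triplicate. Na⁺-dependent uptake taken as Na⁺ minus Na⁺-free signal.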

Mus musculus = experiment: Toxicity in CD1 mouse assessed as induction of severe diarrhea at 25 mg/kg, po after 6 hrs; assay type: organism-based; set-up: dose 25 mg/kg, route oral; conditions: in vivo
Procedure, shortened: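 CD1 mice given a single oral dose of 25 mg/kg. Watched for diarrhea at 6 h.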

SMILES	IC50 [1] [µM]	IC50 [2] [µM]	Activity (Mus musculus)
CCc1ccc(Cc2cc3c(cc2Cl)CO[C@]32O[C@H](CN=[N+]=[N-])[C@@H](O)[C@H](O)[C@H]2O)cc1	0.01	1	
Cc1cccc(Cc2cc3c(cc2Cl)CO[C@]32O[C@H](CO)[C@@H](O)[C@H](O)[C@H]2O)c1F	0.0008	1.5	
Cc1cc(F)ccc1Cc1cc2c(cc1Cl)CO[C@]21O[C@H](CO)[C@@H](O)[C@H](O)[C@H]1O	0.1	1	
OC[C@H]1O[C@]2(OCc3cc(Cl)c(Cc4ccc(OC(F)(F)F)cc4)cc32)[C@H](O)[C@@H](O)[C@@H]1O	0.0003	3.1	
CCOc1ccc(Cc2cc3c(cc2Cl)CO[C@]32O[C@H](CO)[C@@H](O)[C@H](O)[C@H]2O)cc1	0.0065	1.3	
CCOc1ccc(Cc2cc3c(cc2Cl)CO[C@]32O[C@H](CO)[C@@H](O)[C@H](O)[C@H]2O)cc1Cl	0.068	10.5	
CCc1ccc(Cc2cc3c(cc2Cl)CO[C@]32O[C@H](COCC(F)(F)F)[C@@H](O)[C@H](O)[C@H]2O)cc1	0.07	14	
CCOc1cc(F)ccc1Cc1cc2c(cc1Cl)CO[C@]21O[C@H](CO)[C@@H](O)[C@H](O)[C@H]1O	1	10	
CCc1ccc(C2(c3cc4c(cc3Cl)CO[C@]43O[C@H](CO)[C@@H](O)[C@H](O)[C@H]3O)CC2)cc1	0.0013	6	
CCc1ccc(Cc2cc3c(cc2Cl)CO[C@]32O[C@H](CN)[C@@H](O)[C@H](O)[C@H]2O)cc1	0.1	> 100	
COc1c(C)cccc1Cc1cc2c(cc1Cl)CO[C@]21O[C@H](CO)[C@@H](O)[C@H](O)[C@H]1O	0.01	1	
CCc1ccc(C(=O)c2cc3c(cc2Cl)CO[C@]32O[C@H](CO)[C@@H](O)[C@H](O)[C@H]2O)cc1	0.022	43	
CCc1ccc(C(F)(F)c2cc3c(cc2Cl)CO[C@]32O[C@H](CO)[C@@H](O)[C@H](O)[C@H]2O)cc1	0.007	1.6	
CC(C)c1ccc(Cc2cc3c(cc2Cl)CO[C@]32O[C@H](CO)[C@@H](O)[C@H](O)[C@H]2O)cc1	0.0071	2.5	
CCOc1ccc(Cc2ccc3c(c2)[C@]2(OC3)O[C@H](CO)[C@@H](O)[C@H](O)[C@H]2O)cc1		10	
CCc1ccc(Cc2cc3c(cc2F)CO[C@]32O[C@H](CO)[C@@H](O)[C@H](O)[C@H]2O)cc1	0.0086	5.3	
CCc1ccc(Cc2cccc3c2CO[C@]32O[C@H](CO)[C@@H](O)[C@H](O)[C@H]2O)cc1	> 1		
CCc1ccc(Cc2cc3c(cc2Cl)CO[C@]32O[C@H](CO)[C@@H](O)[C@H](O)[C@H]2O)cc1	0.0066	0.6	Toxic
CCOc1ccc(Cc2cc3c(cc2Cl)CO[C@]32O[C@H](CO)[C@@H](O)[C@H](O)[C@H]2O)c(C)c1	> 1	1	
CC(C)(C)c1ccc(Cc2cc3c(cc2Cl)CO[C@]32O[C@H](CO)[C@@H](O)[C@H](O)[C@H]2O)cc1	0.013	9.7	
COc1ccc(Cc2cc3c(cc2Cl)CO[C@]32O[C@H](CO)[C@@H](O)[C@H](O)[C@H]2O)cc1	0.0025	0.2	
CCc1ccc(Cc2cc3c(cc2Cl)CO[C@]32O[C@H](COC)[C@@H](O)[C@H](O)[C@H]2O)cc1	0.0058	2.7	
CCOc1ccc(Cc2cc3c(cc2Cl)CO[C@]32O[C@H](CO)[C@@H](O)[C@H](O)[C@H]2O)c(Cl)c1	> 1	10	
COc1ccc(Cc2cc3c(cc2Cl)CO[C@]32O[C@H](CO)[C@@H](O)[C@H](O)[C@H]2O)c(C)c1	> 1	10	
